High-throughput results (PubChem BioAssay)
HKDC1 inhibitor: HKDC1 (human) hexokinase inhibition; 0.16% of 340,000 active; recombinant HKDC1, G6PDH/diaphorase resazurin coupled fluorescence; inhibition, % at 20 µM;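 active = inhibition above about 35% when tested at 20 µM, limit read from the data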
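Test system: HK5 enzyme. Quantity: 5 µg/mL HK5 final. Reagent: glucose and ATP substrates. Schedule: 90 min reaction incubation at room temperature, dark. Technique: resazurin-to-resorufin fluorescence via G6PDH and diaphorase coupling, 525/613 nm. Control set: DMSO wells with and without enzyme mix.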
PHOSPHO1 inh: inhibitors of human PHOSPHO1 phosphatase; 1.1% of 290,000 active; recombinant PHOSPHO1, absorbance phosphatase assay; inhibition, % at 13.3 µM; in the data active = inhibition above about 60%
Tb hexokinase: T. brucei hexokinase 1 inhibition. recombinant TbHK1, G6PDH-coupled NADH A340. inhibition, % at 10 µM. 0.11% of 220,000 active. AID 1430;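 active = inhibition of 50% or more in the single-dose primary screen; inactive = inhibition below 50%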
PfGluPho inh: PfG6PD (Plasmodium falciparum) enzyme inhibition; 0.78% of 350,000 active; PfGluPho enzyme, NADPH resazurin-diaphorase fluorescence; inhibition, % at 20 µM;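 active = inhibition reaching at least a set limit at 20 µM in the primary screen, cut at about 59% in these data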
EP2 antag: inhibitors of human EP2 prostaglandin E2 receptor | P43116 | C6 glioma cells expressing human EP2, cAMP TR-FRET; cells stimulated with saturating PGE2 | inhibition, % at 25 µM | 0.52% of 260,000 active | AID 1422;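 active = percent inhibition above 40 after rounding to a whole number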;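 note: rat C6 glioma host cells with rolipram phosphodiesterase inhibitor present; the protocol text gives 20 µM as final concentration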
EP2 modulator: modulates human prostaglandin E2 receptor EP2 signaling | P43116 | EP2-expressing cells, cAMP HTRF FRET, PGE2 co-stimulation | induction, % at 25 µM | 0.83% of 260,000 active;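 active = compounds whose cAMP rise, as percent of the full-agonist control response, exceeds 60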;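 note: rat C6 glioma line stably carrying human EP2 under a CMV promoter; the protocol text gives 20 µM as final concentration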
Hits are given with their value; n = inactive; x = no result given; ! = a repeat was not active. Rows were chosen to be rich in hits. Some 2.5% of all compounds tested hit in one or more screens of this group.

SMILES	HKDC1 inhibitor	PHOSPHO1 inh	Tb hexokinase	PfGluPho inh	EP2 antag	EP2 modulator
CCCn1c(SCC(=O)Nc2ccc(OC)cc2)nnc1-c1ccccn1	x	x	x	x	n	n
Cc1ccc(-c2cc(N)c(=O)n(CC(=O)NC3CCCCCCC3)n2)s1	x	x	x	x	n	n
CC(C)C(=O)N(c1ccc2oc(=O)sc2c1)S(=O)(=O)c1ccccc1	n	92	n	n	n	n
CCCn1c(N2CCC(Cc3ccccc3)CC2)nc2c1c(=O)[nH]c(=O)n2C	n	n	n	n	n	n
Cn1cc(Br)c(C(=O)Nc2sc3c(c2C(N)=O)CCC3)n1	n	n	n	n	40	n
CC(C)(C)NCC(O)c1ccc(O)c(CO)c1 (stereo not drawn)	x	x	x	x	n	78.0!
Cc1ccc(NNC(N)=S)cc1Cl	n	n	n	n	n	n
Cc1c(Cl)cccc1NC(=O)CSc1nnc2cc(C)c3ccccc3n12	x	x	x	x	n	n
Cn1c(-c2ccccc2)c(C(=O)CCl)c2ccccc21	n	n	n	n	n	n
Cc1ccc(/C=C2/Sc3ccc(C(=O)NCCN4CCOCC4)cc3NC2=O)cc1	n	n	x	n	x	x
CCOc1cc(-c2cc(-c3ccc(Cl)cc3)nc(N)c2C#N)ccc1O	x	x	x	x	n	n
COc1ccc(OC)c(C2CC(=O)N3CN(c4ccccc4)CSC3=C2C#N)c1 (stereo not drawn)	n	83	n	81	n	n
CC(C)C(Sc1nc(-c2ccccc2)cc(-c2ccccc2)c1C#N)C(=O)O (stereo not drawn)	n	n	n	n	n	62
C=CCN1C(=O)C2(NNc3ccccc3O2)c2ccccc21 (stereo not drawn)	n	86.8	n	n	n	n
CCOc1cccc(-c2nnc3sc(-c4ccco4)nn23)c1	n	64	n	n	n	n
COc1c(Cl)cc(Cl)cc1C1C(C#N)=C(N)OC2=C1C(=O)CCC2 (stereo not drawn)	x	x	x	x	n	n
Cc1ccc(Nc2nnns2)cc1C	n	n	n	59	n	n
CCc1nn(CC(=O)NC(c2ccccc2)c2ccccc2)c(=O)c2cc3ccsc3n12	x	x	x	x	x	n
Cc1cccn2c(=O)c(C=NCCO)c(Nc3ccc(Cl)cc3)nc12	x	n	n	x	n	n
CC1CCCCN1c1nc2c(c(=O)[nH]c(=O)n2C)n1Cc1ccccc1Cl (stereo not drawn)	x	x	x	x	n	n
COc1ccc(N=Nc2nc3cc(Br)c(Br)cc3n2C)c(OC)c1	n	72	n	n	n	n
O=C(CSc1nnnn1-c1ccc2c(c1)OCO2)Nc1ccc2c(c1)OCO2	x	x	x	x	n	n
O=C(Oc1csc(=S)n1C(=O)c1ccccc1)c1ccccc1	n	83	n	n	n	n
O=C(CSc1ncccc1-c1nc2ccccc2[nH]1)NCc1cccs1	x	x	x	x	n	n
Cn1c(N)c(C#N)c2c(c1=S)COC(C)(C)C2	n	64	n	n	x	n
SMILES	HKDC1 inhibitor	PHOSPHO1 inh	Tb hexokinase	PfGluPho inh	EP2 antag	EP2 modulator
CCCNC(=S)N(Cc1cc2c(C)cc(C)cc2[nH]c1=O)C1CCCCC1	x	x	x	x	n	60.7
N#CC1(Cc2ccc(Cl)cc2)c2ccccc2C=CN1C(=O)c1ccccc1 (stereo not drawn)	n	n	n	n	n	63
CCOc1ccc(-n2c(N)c(C(=O)N3CCN(C)CC3)sc2=S)cc1	n	n	n	n	n	n
CCn1c(COc2cccc(C)c2)nnc1SCC(=O)CC(=O)Nc1ccccc1OC	n	93.3	n	n	n	n
CCC(C)(C)NC(=O)CN(CCOC)C(=O)C(=O)Nc1ccc2c(c1)OCCO2	x	x	x	x	n	n
COC(=O)C1=NN(c2ccc(C)cc2)C2(S1)SC(C(C)=O)=C(C)N2c1ccccc1 (stereo not drawn)	n	64	n	n	n	63
Cc1ccc(-c2nc(C(Cl)Cl)c3ccccc3n2)cc1	n	n	n	n	n	61.5
CCCCCCn1c(SCCN2CCOCC2)nc2c1c(=O)[nH]c(=O)n2C	n	n	n	n	n	n
O=C(CSc1nc(-c2ccc(F)cc2)cs1)NC(=O)NCc1ccco1	n	79.4	n	n	n	n
O=C(CN1CCC(n2cnc3cccnc32)CC1)Nc1ccccc1N1CCOCC1	x	x	x	x	n	n
Clc1ccc2ccc3cccnc3c2n1	n	61	x	n	x	x
